Test results as given in ChEMBL document CHEMBL1149207, “Non-nucleoside inhibitors of the hepatitis C virus NS5B polymerase: discovery of benzimidazole 5-carboxylic amide derivatives with low-nanomolar potency” (Bioorg Med Chem Lett, 2004).

Target: RNA-directed RNA polymerase (Hepacivirus hominis, UniProt O39930)
Assay: Concentration required for inhibiting hepatitis C virus NS5B RNA polymerase activity.
In short: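 HCV NS5B polymerase IC50; each value is the mean of at least duplicate experiments, run on two separate weighings of compound.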

Sequence of RNA-directed RNA polymerase (O39930 whole entry): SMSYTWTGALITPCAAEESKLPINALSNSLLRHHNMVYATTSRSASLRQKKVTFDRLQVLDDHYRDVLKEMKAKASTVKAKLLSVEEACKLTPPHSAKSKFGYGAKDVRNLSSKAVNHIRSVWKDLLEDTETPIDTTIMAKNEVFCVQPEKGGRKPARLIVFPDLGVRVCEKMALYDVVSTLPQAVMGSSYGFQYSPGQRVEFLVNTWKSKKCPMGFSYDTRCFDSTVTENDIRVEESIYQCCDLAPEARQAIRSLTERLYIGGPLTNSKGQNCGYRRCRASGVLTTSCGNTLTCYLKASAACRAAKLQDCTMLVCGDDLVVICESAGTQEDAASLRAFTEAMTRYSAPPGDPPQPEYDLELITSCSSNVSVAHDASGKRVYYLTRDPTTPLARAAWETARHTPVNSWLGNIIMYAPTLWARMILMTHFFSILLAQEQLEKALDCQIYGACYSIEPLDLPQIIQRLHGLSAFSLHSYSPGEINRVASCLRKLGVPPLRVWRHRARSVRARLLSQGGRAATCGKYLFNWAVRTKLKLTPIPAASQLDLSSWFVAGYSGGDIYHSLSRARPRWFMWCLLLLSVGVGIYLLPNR

In order of rising IC50:
1. O=C(O)C(=O)Nc1ccc2[nH]cc(C[C@H](NC(=O)c3ccc4c(c3)nc(-c3ccoc3)n4C3CCCCC3)C(=O)O)c2c1  8 nM
2. O=C(N[C@@H](Cc1c[nH]c2ccc(C3N=NN=N3)cc12)C(=O)O)c1ccc2c(c1)nc(-c1ccoc1)n2C1CCCCC1  15 nM
3. O=C(O)COc1ccc2[nH]cc(C[C@H](NC(=O)c3ccc4c(c3)nc(-c3ccoc3)n4C3CCCCC3)C(=O)O)c2c1  19 nM
4. O=C(O)c1ccc2[nH]cc(C[C@H](NC(=O)c3ccc4c(c3)nc(-c3ccoc3)n4C3CCCCC3)C(=O)O)c2c1  20 nM
5. NC(=O)c1ccc2[nH]cc(C[C@H](NC(=O)c3ccc4c(c3)nc(-c3ccoc3)n4C3CCCCC3)C(=O)O)c2c1  37 nM
6. O=C(N[C@@H](Cc1c[nH]c2ccc(O)cc12)C(=O)O)c1ccc2c(c1)nc(-c1ccoc1)n2C1CCCCC1  50 nM
7. CC(=O)Nc1ccc2[nH]cc(C[C@H](NC(=O)c3ccc4c(c3)nc(-c3ccoc3)n4C3CCCCC3)C(=O)O)c2c1  60 nM
8. Nc1ccc2[nH]cc(C[C@H](NC(=O)c3ccc4c(c3)nc(-c3ccoc3)n4C3CCCCC3)C(=O)O)c2c1  90 nM
9. CC(C)(Oc1ccc2[nH]cc(C[C@H](NC(=O)c3ccc4c(c3)nc(-c3ccoc3)n4C3CCCCC3)C(=O)O)c2c1)C(=O)O  100 nM
10. CS(=O)(=O)Nc1ccc2[nH]cc(C[C@H](NC(=O)c3ccc4c(c3)nc(-c3ccoc3)n4C3CCCCC3)C(=O)O)c2c1  120 nM
11. O=C(N[C@@H](Cc1c[nH]c2ccc(O)cc12)C(=O)O)c1ccc2c(c1)nc(-c1ccccn1)n2C1CCCCC1  140 nM
12. O=C(N[C@@H](Cc1c[nH]c2ccc(NS(=O)(=O)C(F)(F)F)cc12)C(=O)O)c1ccc2c(c1)nc(-c1ccoc1)n2C1CCCCC1  150 nM
13. Cn1cc(C[C@@H](NC(=O)c2ccc3c(c2)nc(-c2ccoc2)n3C2CCCCC2)C(=O)O)c2cc(O)ccc21  160 nM
14. O=C(N[C@@H](Cc1ccc(O)cc1)C(=O)O)c1ccc2c(c1)nc(-c1ccoc1)n2C1CCCCC1  400 nM
15. COc1ccc([C@H](NC(=O)c2ccc3c(c2)nc(-c2ccoc2)n3C2CCCCC2)C(=O)O)cc1OC  400 nM
16. O=C(N[C@@H](Cc1c[nH]c2ccccc12)C(=O)O)c1ccc2c(c1)nc(-c1ccoc1)n2C1CCCCC1  400 nM
17. COc1ccc2[nH]cc(C[C@H](NC(=O)c3ccc4c(c3)nc(-c3ccoc3)n4C3CCCCC3)C(=O)O)c2c1  400 nM
18. Cc1[nH]c2ccc(O)cc2c1C[C@H](NC(=O)c1ccc2c(c1)nc(-c1ccoc1)n2C1CCCCC1)C(=O)O  460 nM
19. O=C(N[C@H](Cc1c[nH]c2ccc(O)cc12)C(=O)O)c1ccc2c(c1)nc(-c1ccoc1)n2C1CCCCC1  700 nM
20. O=C(N[C@@H](Cc1ccc(O)cc1)C(=O)O)c1ccc2c(c1)nc(-c1ccccn1)n2C1CCCCC1  1500 nM
21. O=C(NCCc1c[nH]c2ccc(O)cc12)c1ccc2c(c1)nc(-c1ccoc1)n2C1CCCCC1  1500 nM
22. O=C(N[C@@H](Cc1c[nH]c2ccccc12)C(=O)O)c1ccc2c(c1)nc(-c1ccccn1)n2C1CCCCC1  1900 nM
23. COc1ccc([C@H](NC(=O)c2ccc3c(c2)nc(-c2ccccn2)n3C2CCCCC2)C(=O)O)cc1OC  2000 nM
24. O=C(N[C@@H](Cc1c[nH]c2ccc([N+](=O)[O-])cc12)C(=O)O)c1ccc2c(c1)nc(-c1ccoc1)n2C1CCCCC1  2000 nM
25. Cc1ccc2[nH]cc(C[C@H](NC(=O)c3ccc4c(c3)nc(-c3ccoc3)n4C3CCCCC3)C(=O)O)c2c1  2200 nM
26. O=C(N[C@@H](Cc1c[nH]c2ccc(F)cc12)C(=O)O)c1ccc2c(c1)nc(-c1ccoc1)n2C1CCCCC1  2900 nM
27. COc1ccc([C@@H](C)NC(=O)c2ccc3c(c2)nc(-c2ccccn2)n3C2CCCCC2)cc1OC  3000 nM
28. O=C(N[C@@H](Cc1ccccc1)C(=O)O)c1ccc2c(c1)nc(-c1ccoc1)n2C1CCCCC1  4000 nM
29. O=C(N[C@@H](Cc1ccccc1)C(=O)O)c1ccc2c(c1)nc(-c1ccccn1)n2C1CCCCC1  7000 nM
30. COc1ccc(CNC(=O)c2ccc3c(c2)nc(-c2ccccn2)n3C2CCCCC2)cc1OC  7000 nM
31. COc1ccc([C@H](C)NC(=O)c2ccc3c(c2)nc(-c2ccccn2)n3C2CCCCC2)cc1OC  12000 nM
